The source of these data is publication PMC4690987 (Journal of Medicinal Chemistry, 2015).

Some results are limits rather than exact numbers.

In data set [1] the test system is HIV-1 NL4-3 strain. The data set is described as follows: Antiviral assay in HIV-1 infected TZM-bl cells. It counts as cell-based. As to conditions: for IC50: read-out: IC50 HIV-1 strain NL4-3, MOI 0.5, 48 h, LTR-luciferase signal; for antiviral or cytotoxic activity: HIV-1 NL4-3; for SI HIV-1 strain NL4-3: CC50 value/IC50 value. The essentials:
(§1)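 TZM-bl cells (HeLa expressing CD4 and CCR5, with LTR-driven luciferase and β-galactosidase) were seeded at 1 ×10^4 cells/well in DMEM/10% FBS and left to adhere overnight. Cells were infected with HIV-1 NL4-3 or BaL at MOI 0.5, treated with serial dilutions of test compound, and incubated at 37 °C for 48 h. IC50 was taken as 50% inhibition of LTR-luciferase signal. CC50 came from parallel MTT on mock-infected cells. SI = CC50/IC50.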

Data set [2] is described as follows: Cytotoxicity assay. It counts as cell-based. The conditions noted are these: human, uninfected (mock-infected) TZM-bl cells. The essentials:
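Run in parallel with the antiviral assay, under the same conditions but on uninfected TZM-bl cells (1 ×10^4 cells/well, seeded overnight, test compound in serial dilution, 37 °C, 48 h). Viability was read by MTT absorbance. CC50 was the concentration that reduced absorbance of mock-infected cells by 50%.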

Data set [3] concerns the target LTR-IV G4. Nature of the data set: SPR analysis. The arrangement: species or system HIV-1. The conditions noted are these: read-out: KD LTR-IV G4 (SPR); 25 °C, HEPES-KCl buffer, 1:1 binding model. The essentials: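 5′-biotinylated oligonucleotides folded (95 °C for 5 min, cooled to room temperature), diluted to 30 nM and captured on a streptavidin chip to about 500 RU, with an empty reference cell. Running buffer was 0.01 M HEPES pH 7.4, 0.2 M KCl, 3 mM EDTA. Test compound run at 25–200 nM, 30 μL/min, with 280 s contact and 360 s dissociation. Surface regenerated with 10 mM glycine pH 2.0. Sensorgrams buffer-corrected and fitted to a 1:1 model. At least two independent runs, χ2 below 0.2.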
(In SPR one partner is held on a chip, and binding of the other changes the refractive index at the surface.)

The subject of data set [4] is HIV-1 BaL strain. Nature of the data set: Antiviral assay in HIV-1 infected TZM-bl cells. The data set is classed as cell-based. Put shortly: as §1
Data set [5] concerns LTR-IV G4. The data set is described as follows: FRET melting assay. It counts as binding, HIV-1. As to conditions: for stabilization (ΔTm, FRET) at 4-fold c-exNDI:DNA molar ratio: 25 °C is the maximum increase measurable, data not shown; for difference in stabilization of LTR-IV G4s vs hTel G4: FRET, equimolar amounts. The essentials:
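Oligonucleotide labelled with FAM at the 5′ end and TAMRA at the 3′ end, 0.25 μM, folded in lithium cacodylate buffer with 100 mM potassium, plus equimolar test compound. After equilibration at 4 °C, FAM emission was followed from 30 to 95 °C at 1 °C/min. Profiles were normalized, and Tm was the temperature at 0.5 normalized fluorescence.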

Data set [6] concerns c-myc G4. The data set is described as follows: ESI-MS competition assay. It counts as binding. The conditions noted are these: 2-fold molar excess of compound. Put shortly: (§2)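 G4 oligonucleotides heat-denatured and folded overnight at room temperature in 10 mM KCl, 150 mM trimethylammonium acetate pH 6.8. Equimolar pairs of G4s incubated overnight at 4 °C with 2-fold excess test compound, then injected via HPLC into ESI-MS. Binding affinity = bound/(free + bound) ×100, from reconstructed-ion chromatogram areas. Bound includes one or two ligands; free includes K+ adducts.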

Data set [7] deals with LTR-IV G4. Nature of the data set: ESI-MS competition assay. The data set is classed as binding, HIV-1. As to conditions: 2-fold molar excess of compound. The essentials:
as §2

The subject of data set [8] is c-kit2 G4. The data set is described as follows: ESI-MS competition assay. The data set is classed as binding. The conditions noted are these: 2-fold molar excess of compound. Put shortly: as §2
Data set [9] deals with hTel G4. The data set is described as follows: ESI-MS competition assay. It counts as binding, human. The conditions noted are these: 2-fold molar excess of compound. The essentials:
as §2

In data set [10] the test system is LTR-III G4. Nature of the data set: ESI-MS competition assay. The data set is classed as binding, HIV-1. As to conditions: 2-fold molar excess of compound. The essentials: as §2
Data set [11] relates to HIV-1 NL4-3. Nature of the data set: HIV-1 entry assay. It counts as cell-based. As to conditions: TZM-bl cells, virus production at 31 h pi; 2 50–100 nM, AZT 0.5 μg/mL, DS 100 μg/mL. The essentials:
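TZM-bl cells (HeLa stably expressing CD4, CCR5 and HIV-1 LTR-driven luciferase) were grown in DMEM/10% FBS. Cells were seeded at 1 × 10^4 per well and allowed to adhere overnight, then infected with HIV-1 NL4-3 at MOI 0.5 and kept at 37 °C. Test compound or reference agents were added at 0, 1 or 2 h pi. At 31 h cells were PBS-washed and virus production was read as LTR-luciferase RLU.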

For data set [12] the following is noted: cited from earlier work.

Regarding `CN(C)CCCn1c(=O)c2cc(Br)c3c(=O)n(CCCN(C)C)c(=O)c4c5[nH]c6ccc([N+](=O)[O-])cc6[nH]c5c(c1=O)c2c34` [Compound 5], the IC50 in [1] came out at 0.023 ± 0.0013 µM. In data set [2], this compound returned a CC50 of 0.439 ± 0.0107 µM. Also, the Kd in [3] worked out at 0.0059 µM.
For the compound `CN(C)CCCn1c(=O)c2cc(Br)c3c(=O)n(CCCN(C)C)c(=O)c4c5[nH]c6ccccc6[nH]c5c(c1=O)c2c34` [Compound 3], in data set [1], the IC50 amounted to 0.0157 ± 0.0021 µM. In data set [2], this compound registered a cytotoxic concentration (CC50) of 0.343 ± 0.0322 µM. In addition, the “SI HIV-1 strain BaL” value in [4] (CC50 value/IC50 value) amounted to 11. The IC50 in data set [4] (read-out: IC50 HIV-1 strain BaL, MOI 0.5, 48 h, LTR-luciferase signal) is 0.0325 ± 0.0071 µM. Moreover, in data set [5], the “stabilization (ΔTm, FRET) at 4-fold c-exNDI:DNA molar ratio” value is “above 25 °C” and the “difference in stabilization of LTR-IV G4s vs hTel G4” value is at least 6 °C. In data set [3], the Kd came out at 0.0066 µM.
Consider `CN(C)CCCn1c(=O)c2ccc3c(=O)n(CCCN(C)C)c(=O)c4c5[nH]c6cc([N+](=O)[O-])ccc6[nH]c5c(c1=O)c2c34` [Compound 4], for which the “binding affinity cell G4 (myc)” value in data set [6] (competing G4s LTR-III/myc) was 37; in data set [6] (competing G4s LTR-IV/myc), 45. In addition, the “binding affinity LTR-IV” value in data set [7] (competing G4s LTR-III/LTR-IV) was 68; in [7] (competing G4s LTR-IV/hTel), 75; in data set [7] (competing G4s LTR-IV/kit), 55; in data set [7] (competing G4s LTR-IV/myc), 71. For the same compound, it took 0.188 ± 0.00408 µM to reach half-maximal cytotoxicity in data set [2] (CC50). Besides, the “binding affinity cell G4 (kit)” value in data set [8] (competing G4s LTR-III/kit) was 18; in data set [8] (competing G4s LTR-IV/kit), 23. The “binding affinity cell G4 (hTel)” value worked out at 10 in data set [9] (competing G4s LTR-III/hTel) and 18 in [9] (competing G4s LTR-IV/hTel). Besides, the “binding affinity LTR-III” value in data set [10] (competing G4s LTR-III/LTR-IV) is reported as 80; in [10] (competing G4s LTR-III/kit) it was 54; in data set [10] (competing G4s LTR-III/myc) it was 51. In data set [5], the “stabilization (ΔTm, FRET) at 4-fold c-exNDI:DNA molar ratio” value is “above 25 °C”.
As for dextran sulfate [DS], the “antiviral activity as a function of time of addition (0, 1, 2 h pi)” value in data set [11] is “exhibited antiviral effect only when added at 0 h pi”.
For the compound `C[N+](C)(C)CCCn1c(=O)c2ccc3c(=O)n(CCC[N+](C)(C)C)c(=O)c4c5[nH]c6ccccc6[nH]c5c(c1=O)c2c34.[I-].[I-]` [Compound 10], in [1], the “antiviral or cytotoxic activity” value was “did not display any antiviral or cytotoxic activity”. In [2], this compound gave a CC50 above 5 µM. Besides, in [5], the “stabilization (ΔTm, FRET) at 4-fold c-exNDI:DNA molar ratio” value is “above 25 °C” and the “difference in stabilization of LTR-IV G4s vs hTel G4” value is at least 6 °C. In addition, the Kd in [3] was determined as 0.0017 µM.
In the case of `Cc1cn([C@H]2C[C@H](N=[N+]=[N-])[C@@H](CO)O2)c(=O)[nH]c1=O` [AZT, Zidovudine], in [11], the “antiviral activity as a function of time of addition (0, 1, 2 h pi)” value was “maintaining activity from 0 to 2 h pi”.
On to `C[N+](C)(C)CCCn1c(=O)c2cc(Br)c3c(=O)n(CCC[N+](C)(C)C)c(=O)c4c5[nH]c6ccccc6[nH]c5c(c1=O)c2c34.[I-].[I-]` [Compound 11], for which, in data set [1], the “antiviral or cytotoxic activity” value is given as “did not display any antiviral or cytotoxic activity”. Moreover, the CC50 in data set [2] was above 5 µM. In data set [5], the “stabilization (ΔTm, FRET) at 4-fold c-exNDI:DNA molar ratio” value is “above 25 °C”. In data set [3], the Kd is 0.0129 µM.
For `CN(C)CCCn1c(=O)c2cc(Br)c3c(=O)n(CCCN(C)C)c(=O)c4c5[nH]c6ncccc6[nH]c5c(c1=O)c2c34` [Compound 8], the “SI HIV-1 strain NL4-3” value in data set [1] was found to be 7.2. The CC50 in data set [2] turned out to be 0.458 ± 0.054 µM.
Consider `CN(C)CCCn1c(=O)c2cc(Br)c3c(=O)n(CCCN(C)C)c(=O)c4c5[nH]c6ccc(C(=O)O)cc6[nH]c5c(c1=O)c2c34` [Compound 7], for which the “SI HIV-1 strain NL4-3” value in data set [1] is reported as above 6. Moreover, the half-maximal cytotoxic concentration (CC50) in data set [2] is above 5 µM. In addition, in [12], the “pKa of the (CH2)3NHMe2+ moieties” value was above 8.1. Besides, in [3], the Kd was determined as 0.0216 µM.
In the case of `CN(C)CCCNc1cc2c(=O)n(CCCN(C)C)c(=O)c3c4[nH]c5ccccc5[nH]c4c4c(=O)n(CCCN(C)C)c(=O)c1c4c23` [Compound 9], the “SI HIV-1 strain NL4-3” value in data set [1] is given as 2.2. This compound gave a CC50 in data set [2] of 1.76 ± 0.0625 µM.
In the case of `CN(C)CCCn1c(=O)c2ccc3c(=O)n(CCCN(C)C)c(=O)c4c5[nH]c6cc(C(=O)O)ccc6[nH]c5c(c1=O)c2c34` [Compound 6], the “SI HIV-1 strain NL4-3” value in data set [1] is above 5. The same compound showed a CC50 in data set [2] above 5 µM. Also, in data set [12], the “pKa of the (CH2)3NHMe2+ moieties” value is above 8.1.

In general, IC50 refers to the concentration at which inhibition is half-maximal. As a reminder, the CC50 is the concentration giving 50% cytotoxicity. As a reminder, the Kd is the concentration at which binding is half-saturated.
